From ChEMBL document CHEMBL4513216, “Probing the Open Global Health Chemical Diversity Library for Multistage-Active Starting Points for Next-Generation Antimalarials” (ACS Infect Dis, 2020) come the findings set out here.

The nature of this data set: Toxicity liver stage against HepG2, at 10uM. Also on record: test concentration 10 uM, cell line HepG2-A16-CD81EGFP. Particulars: human, HepG2-A16-CD81EGFP cells; read-out: INHIBITION
It is filed as cell-based. A digest of the protocol:
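Uninfected HepG2-A16-CD81EGFP cells, 3 × 10^3 per well, 1536-well, plated on prespotted compound at 10 μM final, parasite-free screening media added to match infected plates; puromycin 10 μM positive, DMSO 0.5% negative; run in parallel with 48 h PbLuc assay at 37 °C, 5% CO2; viability by CellTiter-Glo luminescence, normalized to controls.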

With `CN(C)[C@@H]1CN(C(=O)Cc2ccccc2)[C@@H]2CCCO[C@H]12`, the cytotoxicity at 10 µM came to 3.31%.

Consider `O=C(c1[nH]nc2c1CCCC2)N1CCC(OCCN2CCCCC2)C1` (configuration not stated), for which the cytotoxicity at 10 µM was -4.52%.

`Cc1ccc(CCNC(=O)NCc2cccc(OC(F)F)c2)cn1`: the cytotoxicity at 10 µM is -2.66%.

As to `CC(C)c1nnc(CN2CCCC(c3cc(C(N)=O)[nH]n3)C2)o1` (configuration not stated), the cytotoxicity at 10 µM was -29.7%.

As to `CN(Cc1ccco1)[C@@H]1CN(Cc2cccs2)C[C@@H]2CCCO[C@@H]21`, the cytotoxicity at 10 µM worked out at 3.65%.

On to `O=C(NCCSC1CCCC1)c1cc(C2CC2)on1`, for which the cytotoxicity at 10 µM stood at 0.459%.

In the case of `CC(=O)N1CCCN(C(=O)NC(C)Cn2ccnc2)CC1` (configuration not stated), the cytotoxicity at 10 µM is 4.52%.

Turning to `COCC(NC1CCSCC1)c1ccnn1C` (configuration not stated), the cytotoxicity at 10 µM is 13.5%.

With `Cc1cc(N2CCC(c3nnc(CN(C)C)n3C3CC3)CC2)ccn1`, the cytotoxicity at 10 µM worked out at 7.57%.

For `COc1ccccc1N1CCN(C(=O)CCCS(N)(=O)=O)C(C)C1` (configuration not stated), the cytotoxicity at 10 µM was determined as 6.15%.

Take `Cn1ncc2c(N[C@H]3CCCC[C@@H]3O)nc(C(C)(C)C)nc21`: the cytotoxicity at 10 µM is -21.5%.

Turning to `Cc1cc(C(F)(F)F)nn1CCCNC(=O)C1CCCC1`, the cytotoxicity at 10 µM is -4.93%.

Regarding `N#Cc1c(Cl)nsc1NCCN1CCOCC1`, the cytotoxicity at 10 µM was 9.64%.

Consider `CCc1nc(CSc2nnc(N)n2C2CC2)no1`, for which the cytotoxicity at 10 µM was 6.12%.

On to `Cc1nc(CN2CCc3nn(C(C)C)c(=O)cc3C2)oc1C`, for which the cytotoxicity at 10 µM was -7.52%.

With `Nc1nnc(SCc2cc(=O)n3c4c(sc3n2)CCCC4)[nH]1`, the cytotoxicity at 10 µM is -4.19%.

On to `CC(=O)C1(c2ccccc2)CCN(C(=O)c2ccc3nnnn3c2)CC1`, for which the cytotoxicity at 10 µM was determined as 20.1%.

In the case of `c1ccc(CCN2CCc3c(ncn3C3CC3)C2)nc1`, the cytotoxicity at 10 µM is -1.43%.

`CS(=O)(=O)N1CCOCC2(CCN(C(=O)c3ccco3)CC2)C1`: the cytotoxicity at 10 µM was found to be 4.29%.

As to `CC(C)CS(=O)(=O)N1C[C@@H]2C[C@H](C(=O)N3CCN(C)CC3)[C@H](C1)O2`, the cytotoxicity at 10 µM was found to be 0.508%.

In the case of `Cn1ccnc1CN1CCC(CCCc2ccccn2)(C(N)=O)CC1`, the cytotoxicity at 10 µM was -1.31%.

Take `c1csc(CCNc2nc(-c3ccncc3)nc3c2CCNCC3)c1`: the cytotoxicity at 10 µM was -165%.

Consider `NC(=O)c1cn(CC2CC2)c(C2CC2)n1`, for which the cytotoxicity at 10 µM stood at 0.524%.

Consider `CCc1cnc(N)nc1N1CCCC2(CCOCC2)C1`, for which the cytotoxicity at 10 µM was -135%.

With `CN(C)C(=O)CN1CC[C@H]2CN(C3CCOCC3)C[C@@H]2C1=O`, the cytotoxicity at 10 µM was -3.84%.

With `COc1ccc(/C=C/CN2CCN(c3ncccc3C(N)=O)CC2)cc1`, the cytotoxicity at 10 µM was -8.88%.

As to `COCCN1CCC(Cc2cncc(-c3ccc(C(=O)O)cc3)n2)C1` (configuration not stated), the cytotoxicity at 10 µM is -0.413%.

`Cc1cn2c(n1)C(CNCc1cnn3ccccc13)CCC2` (configuration not stated): the cytotoxicity at 10 µM stood at 1.78%.

`CC(NC(=O)NCC1(c2ccc(F)cc2)CC1)c1nncn1C` (configuration not stated): the cytotoxicity at 10 µM was -4.75%.

As for `O=C(CN1CCNCC1)NCc1ccc2sccc2c1`, the cytotoxicity at 10 µM came out at 1.16%.

With `CC(C)c1nnc(CN2CCN(CC(O)c3ccccc3)CC2)o1` (configuration not stated), the cytotoxicity at 10 µM was -7.03%.

Regarding `CC(=O)N1CCN(c2ccccc2CNc2ccc(C)cn2)CC1`, the cytotoxicity at 10 µM was 11.2%.

For the molecule `Cc1cc(NCCNc2ccc(C#N)cn2)nc(C)n1`, the cytotoxicity at 10 µM worked out at 4.42%.

`COc1ccc(S(=O)(=O)NCCC(O)c2cc(C)oc2C)c(C)c1` (configuration not stated): the cytotoxicity at 10 µM was -0.165%.

On to `COc1ccnc(N2CCN(C(=O)CCc3nccs3)CC2)n1`, for which the cytotoxicity at 10 µM was -8.97%.

In the case of `Cc1ccc(C(C)NC(=O)N2CCN(S(C)(=O)=O)CC2)o1` (configuration not stated), the cytotoxicity at 10 µM amounted to 25.3%.

In the case of `Cc1cc(C(=O)N2CCCC(c3cc(=O)nc4n3CCC4)C2)on1` (configuration not stated), the cytotoxicity at 10 µM is -1.28%.

On to `CC(=O)NCCCc1ncnn1-c1cccc(Cl)c1`, for which the cytotoxicity at 10 µM came out at 0.254%.

`CC1C(=O)Nc2cccnc2N1S(=O)(=O)c1ccc(C#N)c(Cl)c1` (configuration not stated): the cytotoxicity at 10 µM is -6.75%.

Take `CCN1CC2(CCC1=O)CCN(c1ccc(C(C)=O)cn1)CC2`: the cytotoxicity at 10 µM is -8.63%.

Regarding `Cc1ccc2c(c1)CCC21CCN(CCO)CC1`, the cytotoxicity at 10 µM is -0.675%.

As to `Cc1ccnc(C2CCN(c3ccnc(C)n3)C2)n1` (configuration not stated), the cytotoxicity at 10 µM was -0.485%.

Consider `Cc1ccc(C(=O)N(C)CCOc2ccccc2F)c(=O)[nH]1`, for which the cytotoxicity at 10 µM is -136%.

On to `CC1CN(Cc2ccccn2)CCN1c1ccc2nncn2n1` (configuration not stated), for which the cytotoxicity at 10 µM is -1.07%.

Turning to `c1ccc(Cc2nnc(CN3CCCCC3Cn3cncn3)o2)cc1` (configuration not stated), the cytotoxicity at 10 µM is -20.4%.

Regarding `CCOc1nnc(CN(CC)CC(=O)Nc2c(F)cccc2F)s1`, the cytotoxicity at 10 µM is -2.62%.

`O=C(CC1CCCO1)NCCCC(=O)Nc1ccc(Cl)cc1` (configuration not stated): the cytotoxicity at 10 µM amounted to 2.91%.

On to `CCn1cnnc1CNC(=O)CCC(=O)c1ccc2c(c1)OCCO2`, for which the cytotoxicity at 10 µM is -3.59%.

Turning to `Cn1nc(C2CCCN(Cc3ccc(F)cc3F)C2)c2nccnc21` (configuration not stated), the cytotoxicity at 10 µM is -8.46%.

For `Cn1cnnc1SCC(=O)NC1CC(=O)N(CCc2cccc(Cl)c2)C1` (configuration not stated), the cytotoxicity at 10 µM is 2.3%.

For `CN(C)C(=O)CO[C@H]1CN(Cc2ccc3c(c2)OCO3)[C@@H]2COC[C@H]12`, the cytotoxicity at 10 µM worked out at 5.9%.

As to `CC(C)OCc1nn(C)c2c1CCN(Cc1ccco1)C2`, the cytotoxicity at 10 µM was -115%.

As for `N[C@H]1CN(C(=O)CCC(F)(F)F)C[C@@H]1c1ccccc1`, the cytotoxicity at 10 µM was determined as 6.95%.

Take `CCS(=O)(=O)N1CCc2cc(C(=O)NC)c(NCC(C)C)nc2CC1`: the cytotoxicity at 10 µM is -149%.

For `CN(CCOc1ccccc1Cl)S(=O)(=O)N1CCOCC1`, the cytotoxicity at 10 µM is -3.51%.

`Nc1ccnc(-c2cc(NC3CCNCC3)nc3[nH]ccc23)c1`: the cytotoxicity at 10 µM is 3.18%.

For `Cc1c(C(=O)N2CCS(=O)(=O)CC2)nnn1-c1ccc2ncccc2c1`, the cytotoxicity at 10 µM was -5.82%.

`O=C(c1cc(F)ccc1O)N1CCN(C(=O)C2CCC2)CC1`: the cytotoxicity at 10 µM is 1.22%.

For `CC(C(=O)N1CCCCCC1)N1CCN(Cc2nccn2C)CC1` (configuration not stated), the cytotoxicity at 10 µM was -5.28%.

For `Cc1cc(CN(Cc2ccccc2)C2CC2)on1`, the cytotoxicity at 10 µM came to 0.174%.

On to `Cn1cccc1C(=O)N1CCn2cc(CN3CCCC3)nc2C1`, for which the cytotoxicity at 10 µM is -72.3%.

`COc1ccccc1CC(=O)N1CCCC(c2nccn2CC(N)=O)C1` (configuration not stated): the cytotoxicity at 10 µM was 12.9%.

With `CC(=O)N1[C@H](Cn2cncn2)C[C@@H]2CN(S(C)(=O)=O)CC[C@@H]21`, the cytotoxicity at 10 µM is -10.9%.

As to `CN(CCc1cn[nH]c1)Cc1nc(Cc2cccc(F)c2)no1`, the cytotoxicity at 10 µM was -1.53%.

With `O=C1CCCN1CCN1CC=C(c2cnn(C3CCS(=O)(=O)C3)c2)CC1` (configuration not stated), the cytotoxicity at 10 µM is -0.36%.

Take `CC(O)c1cccc(-n2c(CCC(=O)O)nc3ccccc32)c1` (configuration not stated): the cytotoxicity at 10 µM was found to be 2.16%.

Consider `Cc1nc(CN(C)C2CCN(CCCc3ccccc3)C2)no1` (configuration not stated), for which the cytotoxicity at 10 µM was -16.1%.

Regarding `CN1CCN(C(=O)c2cnc3c(cnn3C3CCCC3)c2)CC1`, the cytotoxicity at 10 µM is -14.6%.

For the molecule `CCC(C)N1CCC2(CC1)CN(c1cncnc1)C(=O)CO2` (configuration not stated), the cytotoxicity at 10 µM was -0.414%.

In the case of `CC(C)COCC(NC(=O)CSc1nnc[nH]1)c1ccco1` (configuration not stated), the cytotoxicity at 10 µM came out at 11.4%.

On to `O=C(c1cccc(F)c1)N1CCCC1c1ncc2c(n1)CCNC2` (configuration not stated), for which the cytotoxicity at 10 µM was -12.2%.

Consider `CN1C(=O)CCC12CCN(c1ccc(C#N)cn1)CC2`, for which the cytotoxicity at 10 µM is -109%.
